Source: ChEMBL document CHEMBL5058577, “EUbOPEN Chemogenomics Library 2 (Multiplex)” (2022)

Test system: Fibroblast
Assay: Multiplex assay against human fibroblast
Format: toxicity, cell-based
How it was run: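 Four dyes were applied at seeding to live cells: Hoechst33342, BioTracker Green Microtubule Cytoskeleton Dye, MitoTracker Red and Annexin V Alexa Fluor 680. Imaging after compound addition used a CQ1 microscope at 37°C and 5% CO2. CellPathfinder machine-learning gating then sorted cells into Hoechst high-intensity objects or normal cells, normal cells into healthy, pyknosed or fragmented nuclei, and pyknosed cells into mitotic or apoptotic, with tubulin, mitochondrial-mass and membrane-permeability phenotypes given as per cents of healthy-nucleus cells.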

[1] = 12 h, 1 µM, compound concentration 1 uM, replicate 1
[2] = 12 h, 1 µM, compound concentration 1 uM, replicate 2
[3] = 12 h, 10 µM, compound concentration 10 uM, replicate 1
[4] = 12 h, 10 µM, compound concentration 10 uM, replicate 2
[5] = 24 h, 1 µM, compound concentration 1 uM, replicate 1
[6] = 24 h, 1 µM, compound concentration 1 uM, replicate 2
[7] = 24 h, 10 µM, compound concentration 10 uM, replicate 1
[8] = 24 h, 10 µM, compound concentration 10 uM, replicate 2
[9] = 48 h, 1 µM, compound concentration 1 uM, replicate 1
[10] = 48 h, 1 µM, compound concentration 1 uM, replicate 2
[11] = 48 h, 10 µM, compound concentration 10 uM, replicate 1
[12] = 48 h, 10 µM, compound concentration 10 uM, replicate 2

Cc1cc(=O)n(C)c2cc(N3C(=O)CC[C@H](NS(=O)(=O)CC(C)C)[C@H]3c3ccc(Cl)cc3)ccc12
Population Apoptotic (%) [1]: 31%
Population Fragmented Nuclei (%) [1]: 16%
Population Healthy Nuclei (%) [1]: 56%
Population Hoechst High Intensity Objects (%) [1]: 2%
Population Membrane Permeable-Phenotype (%) [1]: 0%
Population Mitochondria Different-Phenotype (%) [1]: 4%
Population Mitotic Cells (%) [1]: 68%
Population Normal (%) [1]: 97%
Population Pyknosed Nuclei (%) [1]: 26%
Population Tubulin-Different-Phenotype (%) [1]: 34%
Total Cell Count [1]: 135
Population Apoptotic (%) [2]: 38%
Population Fragmented Nuclei (%) [2]: 20%
Population Healthy Nuclei (%) [2]: 38%
Population Hoechst High Intensity Objects (%) [2]: 10%
Population Membrane Permeable-Phenotype (%) [2]: 8%
Population Mitotic Cells (%) [2]: 62%
Population Normal (%) [2]: 89%
Population Pyknosed Nuclei (%) [2]: 40%
Population Tubulin-Different-Phenotype (%) [2]: 61%
Total Cell Count [2]: 137
Population Apoptotic (%) [3]: 41%
Population Fragmented Nuclei (%) [3]: 11%
Population Healthy Nuclei (%) [3]: 40%
Population Hoechst High Intensity Objects (%) [3]: 3%
Population Membrane Permeable-Phenotype (%) [3]: 1%
Population Mitochondria Different-Phenotype (%) [3]: 8%
Population Mitotic Cells (%) [3]: 58%
Population Normal (%) [3]: 96%
Population Pyknosed Nuclei (%) [3]: 48%
Population Tubulin-Different-Phenotype (%) [3]: 86%
Total Cell Count [3]: 149
Population Apoptotic (%) [4]: 18%
Population Fragmented Nuclei (%) [4]: 26%
Population Healthy Nuclei (%) [4]: 31%
Population Hoechst High Intensity Objects (%) [4]: 11%
Population Membrane Permeable-Phenotype (%) [4]: 8%
Population Mitotic Cells (%) [4]: 82%
Population Normal (%) [4]: 88%
Population Pyknosed Nuclei (%) [4]: 42%
Population Tubulin-Different-Phenotype (%) [4]: 94%
Total Cell Count [4]: 133
Population Apoptotic (%) [5]: 34%
Population Fragmented Nuclei (%) [5]: 18%
Population Healthy Nuclei (%) [5]: 62%
Population Hoechst High Intensity Objects (%) [5]: 2%
Population Membrane Permeable-Phenotype (%) [5]: 1%
Population Mitochondria Different-Phenotype (%) [5]: 4%
Population Mitotic Cells (%) [5]: 65%
Population Normal (%) [5]: 97%
Population Pyknosed Nuclei (%) [5]: 18%
Population Tubulin-Different-Phenotype (%) [5]: 24%
Total Cell Count [5]: 140
Population Apoptotic (%) [6]: 50%
Population Fragmented Nuclei (%) [6]: 26%
Population Healthy Nuclei (%) [6]: 44%
Population Hoechst High Intensity Objects (%) [6]: 10%
Population Membrane Permeable-Phenotype (%) [6]: 13%
Population Mitochondria Different-Phenotype (%) [6]: 5%
Population Mitotic Cells (%) [6]: 50%
Population Normal (%) [6]: 89%
Population Pyknosed Nuclei (%) [6]: 29%
Population Tubulin-Different-Phenotype (%) [6]: 70%
Total Cell Count [6]: 128
Population Apoptotic (%) [7]: 43%
Population Fragmented Nuclei (%) [7]: 14%
Population Healthy Nuclei (%) [7]: 46%
Population Hoechst High Intensity Objects (%) [7]: 10%
Population Membrane Permeable-Phenotype (%) [7]: 0%
Population Mitochondria Different-Phenotype (%) [7]: 19%
Population Mitotic Cells (%) [7]: 56%
Population Normal (%) [7]: 90%
Population Pyknosed Nuclei (%) [7]: 39%
Population Tubulin-Different-Phenotype (%) [7]: 88%
Total Cell Count [7]: 150
Population Apoptotic (%) [8]: 42%
Population Fragmented Nuclei (%) [8]: 28%
Population Healthy Nuclei (%) [8]: 26%
Population Hoechst High Intensity Objects (%) [8]: 8%
Population Membrane Permeable-Phenotype (%) [8]: 17%
Population Mitochondria Different-Phenotype (%) [8]: 8%
Population Mitotic Cells (%) [8]: 57%
Population Normal (%) [8]: 91%
Population Pyknosed Nuclei (%) [8]: 45%
Population Tubulin-Different-Phenotype (%) [8]: 85%
Total Cell Count [8]: 143
Population Apoptotic (%) [9]: 48%
Population Fragmented Nuclei (%) [9]: 27%
Population Healthy Nuclei (%) [9]: 54%
Population Hoechst High Intensity Objects (%) [9]: 2%
Population Membrane Permeable-Phenotype (%) [9]: 1%
Population Mitochondria Different-Phenotype (%) [9]: 2%
Population Mitotic Cells (%) [9]: 52%
Population Normal (%) [9]: 97%
Population Pyknosed Nuclei (%) [9]: 18%
Population Tubulin-Different-Phenotype (%) [9]: 27%
Total Cell Count [9]: 141
Population Apoptotic (%) [10]: 46%
Population Fragmented Nuclei (%) [10]: 35%
Population Hoechst High Intensity Objects (%) [10]: 7%
Population Membrane Permeable-Phenotype (%) [10]: 8%
Population Mitochondria Different-Phenotype (%) [10]: 8%
Population Mitotic Cells (%) [10]: 53%
Population Normal (%) [10]: 92%
Population Pyknosed Nuclei (%) [10]: 9%
Population Tubulin-Different-Phenotype (%) [10]: 73%
Total Cell Count [10]: 142
Population Apoptotic (%) [11]: 61%
Population Fragmented Nuclei (%) [11]: 23%
Population Healthy Nuclei (%) [11]: 38%
Population Hoechst High Intensity Objects (%) [11]: 15%
Population Membrane Permeable-Phenotype (%) [11]: 0%
Population Mitochondria Different-Phenotype (%) [11]: 24%
Population Mitotic Cells (%) [11]: 38%
Population Normal (%) [11]: 84%
Population Pyknosed Nuclei (%) [11]: 37%
Population Tubulin-Different-Phenotype (%) [11]: 92%
Total Cell Count [11]: 153
Population Apoptotic (%) [12]: 54%
Population Fragmented Nuclei (%) [12]: 34%
Population Healthy Nuclei (%) [12]: 37%
Population Hoechst High Intensity Objects (%) [12]: 10%
Population Membrane Permeable-Phenotype (%) [12]: 25%
Population Mitochondria Different-Phenotype (%) [12]: 8%
Population Mitotic Cells (%) [12]: 45%
Population Normal (%) [12]: 89%
Population Pyknosed Nuclei (%) [12]: 27%
Population Tubulin-Different-Phenotype (%) [12]: 87%
Total Cell Count [12]: 141

Cc1cc(NC(=O)NCCN2CCC(O)(Cc3ccccc3)CC2)c2ccccc2n1 [PALOSURAN]
Population Apoptotic (%) [1]: 37%
Population Fragmented Nuclei (%) [1]: 10%
Population Healthy Nuclei (%) [1]: 77%
Population Hoechst High Intensity Objects (%) [1]: 2%
Population Membrane Permeable-Phenotype (%) [1]: 3%
Population Mitochondria Different-Phenotype (%) [1]: 1%
Population Mitotic Cells (%) [1]: 62%
Population Normal (%) [1]: 97%
Population Pyknosed Nuclei (%) [1]: 12%
Population Tubulin-Different-Phenotype (%) [1]: 19%
Total Cell Count [1]: 133
Population Apoptotic (%) [2]: 40%
Population Fragmented Nuclei (%) [2]: 26%
Population Healthy Nuclei (%) [2]: 44%
Population Hoechst High Intensity Objects (%) [2]: 9%
Population Membrane Permeable-Phenotype (%) [2]: 1%
Population Mitochondria Different-Phenotype (%) [2]: 13%
Population Mitotic Cells (%) [2]: 59%
Population Normal (%) [2]: 90%
Population Pyknosed Nuclei (%) [2]: 28%
Population Tubulin-Different-Phenotype (%) [2]: 46%
Total Cell Count [2]: 143
Population Apoptotic (%) [3]: 40%
Population Fragmented Nuclei (%) [3]: 14%
Population Healthy Nuclei (%) [3]: 69%
Population Hoechst High Intensity Objects (%) [3]: 1%
Population Membrane Permeable-Phenotype (%) [3]: 0%
Population Mitochondria Different-Phenotype (%) [3]: 13%
Population Mitotic Cells (%) [3]: 59%
Population Normal (%) [3]: 98%
Population Pyknosed Nuclei (%) [3]: 15%
Population Tubulin-Different-Phenotype (%) [3]: 37%
Total Cell Count [3]: 178
Population Apoptotic (%) [4]: 41%
Population Fragmented Nuclei (%) [4]: 28%
Population Healthy Nuclei (%) [4]: 49%
Population Hoechst High Intensity Objects (%) [4]: 6%
Population Membrane Permeable-Phenotype (%) [4]: 3%
Population Mitochondria Different-Phenotype (%) [4]: 3%
Population Mitotic Cells (%) [4]: 58%
Population Normal (%) [4]: 93%
Population Pyknosed Nuclei (%) [4]: 22%
Population Tubulin-Different-Phenotype (%) [4]: 51%
Total Cell Count [4]: 113
Population Apoptotic (%) [5]: 53%
Population Fragmented Nuclei (%) [5]: 15%
Population Healthy Nuclei (%) [5]: 73%
Population Hoechst High Intensity Objects (%) [5]: 2%
Population Membrane Permeable-Phenotype (%) [5]: 1%
Population Mitochondria Different-Phenotype (%) [5]: 0%
Population Mitotic Cells (%) [5]: 46%
Population Normal (%) [5]: 97%
Population Pyknosed Nuclei (%) [5]: 10%
Population Tubulin-Different-Phenotype (%) [5]: 17%
Total Cell Count [5]: 129
Population Apoptotic (%) [6]: 40%
Population Fragmented Nuclei (%) [6]: 27%
Population Healthy Nuclei (%) [6]: 50%
Population Hoechst High Intensity Objects (%) [6]: 6%
Population Membrane Permeable-Phenotype (%) [6]: 14%
Population Mitochondria Different-Phenotype (%) [6]: 21%
Population Mitotic Cells (%) [6]: 60%
Population Normal (%) [6]: 93%
Population Pyknosed Nuclei (%) [6]: 22%
Population Tubulin-Different-Phenotype (%) [6]: 62%
Total Cell Count [6]: 119
Population Apoptotic (%) [7]: 42%
Population Fragmented Nuclei (%) [7]: 14%
Population Healthy Nuclei (%) [7]: 77%
Population Hoechst High Intensity Objects (%) [7]: 1%
Population Membrane Permeable-Phenotype (%) [7]: 0%
Population Mitochondria Different-Phenotype (%) [7]: 8%
Population Mitotic Cells (%) [7]: 57%
Population Normal (%) [7]: 98%
Population Pyknosed Nuclei (%) [7]: 8%
Population Tubulin-Different-Phenotype (%) [7]: 37%
Total Cell Count [7]: 178
Population Apoptotic (%) [8]: 60%
Population Fragmented Nuclei (%) [8]: 30%
Population Healthy Nuclei (%) [8]: 47%
Population Hoechst High Intensity Objects (%) [8]: 3%
Population Membrane Permeable-Phenotype (%) [8]: 3%
Population Mitochondria Different-Phenotype (%) [8]: 1%
Population Mitotic Cells (%) [8]: 40%
Population Normal (%) [8]: 96%
Population Pyknosed Nuclei (%) [8]: 22%
Population Tubulin-Different-Phenotype (%) [8]: 48%
Total Cell Count [8]: 117
Population Apoptotic (%) [9]: 50%
Population Fragmented Nuclei (%) [9]: 16%
Population Healthy Nuclei (%) [9]: 72%
Population Hoechst High Intensity Objects (%) [9]: 3%
Population Membrane Permeable-Phenotype (%) [9]: 0%
Population Mitochondria Different-Phenotype (%) [9]: 2%
Population Mitotic Cells (%) [9]: 50%
Population Normal (%) [9]: 96%
Population Pyknosed Nuclei (%) [9]: 11%
Population Tubulin-Different-Phenotype (%) [9]: 15%
Total Cell Count [9]: 126
Population Apoptotic (%) [10]: 61%
Population Fragmented Nuclei (%) [10]: 42%
Population Healthy Nuclei (%) [10]: 44%
Population Hoechst High Intensity Objects (%) [10]: 7%
Population Membrane Permeable-Phenotype (%) [10]: 14%
Population Mitochondria Different-Phenotype (%) [10]: 14%
Population Mitotic Cells (%) [10]: 38%
Population Normal (%) [10]: 92%
Population Pyknosed Nuclei (%) [10]: 13%
Population Tubulin-Different-Phenotype (%) [10]: 61%
Total Cell Count [10]: 149
Population Apoptotic (%) [11]: 55%
Population Fragmented Nuclei (%) [11]: 19%
Population Healthy Nuclei (%) [11]: 69%
Population Hoechst High Intensity Objects (%) [11]: 5%
Population Membrane Permeable-Phenotype (%) [11]: 0%
Population Mitochondria Different-Phenotype (%) [11]: 10%
Population Mitotic Cells (%) [11]: 44%
Population Normal (%) [11]: 94%
Population Pyknosed Nuclei (%) [11]: 10%
Population Tubulin-Different-Phenotype (%) [11]: 36%
Total Cell Count [11]: 186
Population Apoptotic (%) [12]: 61%
Population Fragmented Nuclei (%) [12]: 38%
Population Healthy Nuclei (%) [12]: 44%
Population Hoechst High Intensity Objects (%) [12]: 2%
Population Membrane Permeable-Phenotype (%) [12]: 2%
Population Mitochondria Different-Phenotype (%) [12]: 6%
Population Mitotic Cells (%) [12]: 38%
Population Normal (%) [12]: 97%
Population Pyknosed Nuclei (%) [12]: 16%
Population Tubulin-Different-Phenotype (%) [12]: 61%
Total Cell Count [12]: 112
